Experimental data taken from ChEMBL document CHEMBL1126153, “Synthesis and biological activity of certain alkyl 5-(alkoxycarbonyl)-1H-benzimidazole-2-carbamates and related derivatives: a new class of potential antineoplastic and antifilarial agents” (J Med Chem, 1992).

Key:
[1] = system: Brugia pahangi; assay: Antifilarial activity measured against the adult worms of Brugia pahangi in jirds by subcutaneous administration; format: functional; set-up: concentration or dose not given beside the values
How it was run: (§1)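 Jirds carrying implanted adult worms (three to five per group) were dosed once daily for 5 consecutive days, or on day 1 only where noted. Dosing was subcutaneous or oral, with drug as a solution or suspension in aqueous 1% (hydroxyethyl)cellulose plus 0.1% Tween 80. Survivors were necropsied 55 to 70 days after the first dose and searched for adult worms. Counts are given as % of control.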

[2] = system: L1210; assay: In vitro for its inhibitory activity against L1210 murine leukemia cell growth; format: functional, cell-based; settings: Mus musculus
How it was run: (§2)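 L1210 cells were grown in static suspension culture in Fischer's medium with test compound, and counted twice daily over 3 days. Growth rate is the control population doubling time (average 12 h) divided by the treated doubling time, as a % of control. The IC50 is the concentration that reduces the growth rate to 50% of control.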

[3] = system: L1210; assay: In vitro test against L1210 murine leukemia cell growth rate at 10 uM concentration; format: functional, Mus musculus; how it was run: as §2
[4] = system: Brugia pahangi; assay: Antifilarial activity was measured against the adult worms of Brugia pahangi in jirds by subcutaneous administration at a dose of 25 mg/Kg/day; format: functional; how it was run: as §1
[5] = species: Homo sapiens; assay: Compound was tested in vitro against human epidermoid carcinoma cell (H. Ep. 2) growth rate at a concentration of 10 uM; format: functional
[6] = system: Brugia pahangi; assay: Antifilarial activity was measured against the adult worms of Brugia pahangi in jirds by subcutaneous administration at a concentration of 12.5 mg/Kg/day
[7] = system: Brugia pahangi; assay: Antifilarial activity was measured against the adult worms of Brugia pahangi in jirds by subcutaneous administration at a concentration of 25 mg/Kg/day
[8] = system: Brugia pahangi; assay: Antifilarial activity was measured against the adult worms of Brugia pahangi in jirds by subcutaneous administration at a dose of 6.2 mg/Kg/day; format: functional; how it was run: as §1
[9] = species: Homo sapiens; assay: Compound was tested in vitro for its inhibitory activity against human epidermoid carcinoma cell (H. Ep. 2) growth at a concentration of 10 uM; format: functional; settings: HEp-2
[10] = system: Brugia pahangi; assay: Antifilarial activity measured against the adult worms of Brugia pahangi in jirds by subcutaneous administration; set-up: concentration or dose not given beside the values
[11] = system: Brugia pahangi; assay: Antifilarial activity was measured against the adult worms of Brugia pahangi in jirds by subcutaneous administration at a dose of 100 mg/Kg/day; format: functional; how it was run: as §1
[12] = system: Brugia pahangi; assay: Antifilarial activity was measured against the adult worms of Brugia pahangi in jirds by subcutaneous administration at a concentration of 100 mg/kg/day
[13] = system: L1210; assay: Compound was tested in vitro against L1210 murine leukemia cell growth rate at a concentration of 100 uM; format: functional, Mus musculus; how it was run: as §2
[14] = system: L1210; assay: Compound was tested in vitro for its inhibitory activity against L1210 murine leukemia cell growth at a concentration of 100 uM; format: functional, cell-based; settings: Mus musculus; how it was run: as §2
[15] = system: Brugia pahangi; assay: Antifilarial activity was measured against the adult worms of Brugia pahangi in jirds by subcutaneous administration at a dose of 1.6 mg/kg/day; format: functional; how it was run: as §1
[16] = system: Brugia pahangi; assay: Antifilarial activity was measured against the adult worms of Brugia pahangi in jirds by subcutaneous administration at a dose of 12.5 mg/kg/day; format: functional; how it was run: as §1
[17] = system: Brugia pahangi; assay: Antifilarial activity was measured against the adult worms of Brugia pahangi in jirds by oral administration at a dose of 100 mg/kg/day; format: functional; how it was run: as §1
[18] = system: Brugia pahangi; assay: Antifilarial activity was measured against the adult worms of Brugia pahangi in jirds by subcutaneous administration at a dose of 100 mg/kg/day; format: functional; how it was run: as §1
[19] = system: Acanthocheilonema viteae; assay: Antifilarial activity was measured against the adult worms of Acanthocheilonema viteae in jirds by oral administration at a dose of 100 mg/kg/5 days; format: functional; how it was run: as §1
[20] = system: Brugia pahangi; assay: Antifilarial activity was measured against the adult worms of Brugia pahangi in jirds by subcutaneous administration at a dose of 25 mg/kg/day
[21] = system: Brugia pahangi; assay: Antifilarial activity was measured against the adult worms of Brugia pahangi in jirds by subcutaneous administration at a dose of 50 mg/kg/day; format: functional; how it was run: as §1
[22] = system: Brugia pahangi; assay: Antifilarial activity was measured against the adult worms of Brugia pahangi in jirds by subcutaneous administration at a dose of 6.2 mg/kg/day; format: functional; how it was run: as §1
[23] = system: Acanthocheilonema viteae; assay: Antifilarial activity was measured against the adult worms of Acanthocheilonema viteae in jirds by oral administration at a concentration of 100 mg/kg/day; format: functional; how it was run: as §1
[24] = system: Acanthocheilonema viteae; assay: Antifilarial activity was measured against the adult worms of Acanthocheilonema viteae in jirds by subcutaneous administration at a concentration of 50 mg/kg/day; format: functional; how it was run: as §1
[25] = system: Brugia pahangi; assay: Antifilarial activity was measured against the adult worms of Brugia pahangi in jirds by subcutaneous administration at a dose of 6.5 mg/kg/day; format: functional; how it was run: as §1
[26] = system: Acanthocheilonema viteae; assay: Antifilarial activity was measured against the adult worms of Acanthocheilonema viteae in jirds by subcutaneous administration at a dose of 15.6 mg/kg/5 days; format: functional; settings: in the assay text read “1.56 mg/kg/5 days” for “15.6 mg/kg/5 days”; how it was run: as §1

Row | IC50 [2] | Structure (SMILES) | Control [1] | Control [3] | Control [10] | also measured
1 | > 10000 nM | C=CCOC(=O)c1ccc2[nH]c(NC(=O)OC)nc2c1 | 87% | 75% |  | 
2 | 5000 nM | COC(=O)Nc1nc2cc(C(=O)OC)ccc2[nH]1 |  | 50% |  | Control [4]: 53%; Control [5]: 0%; Control [6]: 12%; Control [7]: 4%; Control [8]: 79%; IC50 [9]: 1100 nM
3 | 7400 nM | CCCOC(=O)c1ccc2[nH]c(NC(=O)OC)nc2c1 |  | 38% |  | Control [12]: 100%
4 | 8200 nM | CCCOC(=O)Nc1nc2cc(C(=O)OCCC)ccc2[nH]1 | 85% | 36% |  | 
5 | 10000 nM | COC(=O)Nc1nc2cc(C(=O)OCCC(C)C)ccc2[nH]1 | 69% | 60% |  | 
6 | 2800 nM | CCOC(=O)c1ccc2[nH]c(NC(=O)OC)nc2c1 | 0% | 0% |  | Control [15]: 100%; Control [5]: 0%; Control [16]: 6%; IC50 [9]: 240 nM
7 | 760 nM | CCOC(=O)Nc1nc2cc(C(=O)OCC)ccc2[nH]1 | 62% | 0% |  | Control [5]: 0%; IC50 [9]: 290 nM
8 | 10000 nM | C#CCOC(=O)c1ccc2[nH]c(NC(=O)OC)nc2c1 | 79% | 58% |  | 
9 | 6900 nM | COC(=O)Nc1nc2cc(C(=O)OCC3CC3)ccc2[nH]1 | 69% | 45% |  | 
10 | 2200 nM | O=C(Nc1nc2cc(C(=O)OCC3CC3)ccc2[nH]1)OCC1CC1 | 72% | 24% |  | 

The remaining lines, values behind:

Row | Structure (SMILES) | IC50 [2] | Control [1] | Control [3] | Control [10] | also measured
11 | COC(=O)Nc1nc2cc(C(=O)Nc3ccc(C(F)(F)F)cc3)ccc2[nH]1 |  |  | 100% | 77% | 
12 | COC(=O)Nc1nc2cc(C(=O)O)ccc2[nH]1 |  |  | 100% |  | Control [11]: 0%
13 | CCN(CC)C(=O)N1CCN(C(=O)c2ccc3[nH]c(NC(=O)OC)nc3c2)CC1 |  |  | 100% | 100% | 
14 | COC(=O)Nc1nc2cc(C(=O)N3CCOCC3)ccc2[nH]1 |  |  |  |  | Control [13]: 0%; IC50 [14]: 60000 nM
15 | COC(=O)Nc1nc2cc(C(=O)Nc3ccc(F)cc3)ccc2[nH]1 |  |  | 92% | 67% | 
16 | CCNC(=O)c1ccc2[nH]c(NC(=O)OC)nc2c1 | 10000 nM |  | 41% |  | Control [17]: 89%; Control [5]: 0%; Control [18]: 0%; Control [19]: 80%; Control [20]: 0%; IC50 [9]: 6000 nM; Control [21]: 0%
17 | COC(=O)Nc1nc2cc(C(=O)N(C)C)ccc2[nH]1 |  |  | 88% | 95% | 
18 | CC(C)OC(=O)Nc1nc2cc(C(=O)OC(C)C)ccc2[nH]1 | 730 nM | 87% | 0% |  | Control [5]: 0%; IC50 [9]: 390 nM
19 | COC(=O)Nc1nc2cc(C(=O)N3CCN(C(=O)N(C)C)CC3)ccc2[nH]1 |  |  |  | 94% | 
20 | COC(=O)Nc1nc2cc(C(=O)OCc3cccs3)ccc2[nH]1 |  | 71% | 93% |  | Control [5]: 0%; IC50 [9]: 2300 nM
21 | COC(=O)Nc1nc2cc(NC(=O)c3cccc(F)c3)ccc2[nH]1 |  |  | 100% |  | 
22 | COC(=O)Nc1nc2cc(C(=O)OCc3ccc(F)cc3)ccc2[nH]1 |  | 83% |  |  | 
23 | CCOC(=O)Nc1nc2cc(C(=O)O)ccc2[nH]1 |  | 90% |  |  | Control [13]: 100%
24 | COC(=O)Nc1nc2cc(NC(=O)c3ccccc3F)ccc2[nH]1 |  |  |  | 116% | Control [13]: 0%; IC50 [14]: 14000 nM
25 | COC(=O)Nc1nc2cc(C(=O)OC(C)C)ccc2[nH]1 | 700 nM |  | 0% | 0% | Control [15]: 51%; Control [17]: 100%; Control [5]: 0%; Control [16]: 0%; Control [22]: 18%; IC50 [9]: 220 nM
26 | COC(=O)Nc1nc2cc(C(=O)N3CCN(C)CC3)ccc2[nH]1 |  |  | 100% |  | Control [12]: 101%
27 | COC(=O)Nc1nc2cc(C(=O)OCC(C)(C)C)ccc2[nH]1 |  | 82% |  |  | 
28 | COC(=O)Nc1nc2cc(C(=O)OCCC(C)CC(C)(C)C)ccc2[nH]1 (stereo unspecified) | 740 nM | 85% | 0% |  | 
29 | COC(=O)Nc1nc2cc(C(=O)c3cccs3)ccc2[nH]1 [NOCODAZOLE] | 38 nM |  | 0% |  | Control [5]: 0%; IC50 [9]: 33 nM
30 | COC(=O)Nc1nc2cc(C(=O)NCC(C)(C)C)ccc2[nH]1 | 8600 nM |  | 48% | 50% | Control [23]: 54%; Control [24]: 0%; Control [12]: 0%
31 | COC(=O)Nc1nc2cc(NC(=O)c3ccc(F)cc3)ccc2[nH]1 |  |  |  | 133% | 
32 | COC(=O)Nc1nc2cc(C(=O)N3CCNCC3)ccc2[nH]1 |  |  |  | 55% | 
33 | COC(=O)Nc1nc2cc(C(=O)NC(C)C)ccc2[nH]1 | 2000 nM | 0% | 0% |  | Control [15]: 94%; Control [17]: 110%; Control [5]: 0%; Control [25]: 4%; Control [26]: 57%; Control [16]: 0%; IC50 [9]: 1600 nM
